This is an account of results in ChEMBL document CHEMBL1138840, “Discovery of positive allosteric modulators for the metabotropic glutamate receptor subtype 5 from a series of N-(1,3-diphenyl-1H- pyrazol-5-yl)benzamides that potentiate receptor function in vivo” (J Med Chem, 2004).

As usually defined, the EC50 is the midpoint of the concentration-response curve. A higher EC50 goes with weaker potency.

Assay [1] deals with T1, Metabotropic glutamate receptor 5 (Homo sapiens, UniProt P41594). Description: Effective concentration against metabotropic glutamate receptor 5 of human transfected into CHO cells. It counts as cell-based. An outline of the steps: (§1)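 FLIPR calcium assay in CHO cells transfected with human or rat mGluR5. Compound added with a low glutamate concentration (300 nM), measuring increase in response; compound alone (up to 100 µM) checked for agonist activity.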
Target sequence in this assay (P41594 whole entry): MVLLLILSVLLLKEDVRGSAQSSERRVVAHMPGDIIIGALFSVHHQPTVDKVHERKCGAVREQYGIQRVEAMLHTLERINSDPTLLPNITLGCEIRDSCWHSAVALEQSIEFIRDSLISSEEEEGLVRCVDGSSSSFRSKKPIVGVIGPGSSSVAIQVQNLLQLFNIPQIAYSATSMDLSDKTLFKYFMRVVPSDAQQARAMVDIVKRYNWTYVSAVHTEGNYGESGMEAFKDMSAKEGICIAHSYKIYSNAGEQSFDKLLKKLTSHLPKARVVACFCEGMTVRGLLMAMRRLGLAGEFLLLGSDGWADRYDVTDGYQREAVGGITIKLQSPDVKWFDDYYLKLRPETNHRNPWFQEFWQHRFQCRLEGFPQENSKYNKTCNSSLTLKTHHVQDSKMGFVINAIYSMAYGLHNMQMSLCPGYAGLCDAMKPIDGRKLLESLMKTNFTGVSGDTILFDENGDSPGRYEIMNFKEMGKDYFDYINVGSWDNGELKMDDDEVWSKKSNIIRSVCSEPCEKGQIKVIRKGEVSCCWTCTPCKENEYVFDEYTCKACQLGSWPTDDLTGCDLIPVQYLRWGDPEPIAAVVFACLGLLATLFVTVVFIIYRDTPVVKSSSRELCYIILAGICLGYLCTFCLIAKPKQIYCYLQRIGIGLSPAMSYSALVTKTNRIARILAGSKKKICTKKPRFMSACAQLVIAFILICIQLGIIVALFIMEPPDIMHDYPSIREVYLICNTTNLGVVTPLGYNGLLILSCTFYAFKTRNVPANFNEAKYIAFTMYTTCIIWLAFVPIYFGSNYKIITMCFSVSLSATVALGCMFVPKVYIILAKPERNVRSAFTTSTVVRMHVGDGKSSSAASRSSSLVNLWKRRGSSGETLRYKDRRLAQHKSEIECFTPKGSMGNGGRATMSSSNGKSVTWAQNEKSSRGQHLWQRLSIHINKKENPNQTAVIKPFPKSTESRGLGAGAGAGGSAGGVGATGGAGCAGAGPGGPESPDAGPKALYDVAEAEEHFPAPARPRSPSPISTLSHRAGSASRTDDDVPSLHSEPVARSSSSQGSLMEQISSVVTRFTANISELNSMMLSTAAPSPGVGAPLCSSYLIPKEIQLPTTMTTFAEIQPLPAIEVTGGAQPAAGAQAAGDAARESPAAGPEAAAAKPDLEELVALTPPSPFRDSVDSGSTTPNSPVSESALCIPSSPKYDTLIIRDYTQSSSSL

Assay [2] deals with Metabotropic glutamate receptor 5 (Rattus norvegicus) (UniProt P31424). Description: Fold potentiation towards rat metabotropic glutamate receptor 5. In kind it is functional. The method in brief:
as §1

Assay [3] concerns the target T1, Metabotropic glutamate receptor 5. Description: Fold potentiation in CHO cells overexpressing human metabotropic glutamate receptor 5. It counts as functional, cell-based. An outline of the steps:
as §1
Target sequence in this assay (P41594 21-1212 limits assumed): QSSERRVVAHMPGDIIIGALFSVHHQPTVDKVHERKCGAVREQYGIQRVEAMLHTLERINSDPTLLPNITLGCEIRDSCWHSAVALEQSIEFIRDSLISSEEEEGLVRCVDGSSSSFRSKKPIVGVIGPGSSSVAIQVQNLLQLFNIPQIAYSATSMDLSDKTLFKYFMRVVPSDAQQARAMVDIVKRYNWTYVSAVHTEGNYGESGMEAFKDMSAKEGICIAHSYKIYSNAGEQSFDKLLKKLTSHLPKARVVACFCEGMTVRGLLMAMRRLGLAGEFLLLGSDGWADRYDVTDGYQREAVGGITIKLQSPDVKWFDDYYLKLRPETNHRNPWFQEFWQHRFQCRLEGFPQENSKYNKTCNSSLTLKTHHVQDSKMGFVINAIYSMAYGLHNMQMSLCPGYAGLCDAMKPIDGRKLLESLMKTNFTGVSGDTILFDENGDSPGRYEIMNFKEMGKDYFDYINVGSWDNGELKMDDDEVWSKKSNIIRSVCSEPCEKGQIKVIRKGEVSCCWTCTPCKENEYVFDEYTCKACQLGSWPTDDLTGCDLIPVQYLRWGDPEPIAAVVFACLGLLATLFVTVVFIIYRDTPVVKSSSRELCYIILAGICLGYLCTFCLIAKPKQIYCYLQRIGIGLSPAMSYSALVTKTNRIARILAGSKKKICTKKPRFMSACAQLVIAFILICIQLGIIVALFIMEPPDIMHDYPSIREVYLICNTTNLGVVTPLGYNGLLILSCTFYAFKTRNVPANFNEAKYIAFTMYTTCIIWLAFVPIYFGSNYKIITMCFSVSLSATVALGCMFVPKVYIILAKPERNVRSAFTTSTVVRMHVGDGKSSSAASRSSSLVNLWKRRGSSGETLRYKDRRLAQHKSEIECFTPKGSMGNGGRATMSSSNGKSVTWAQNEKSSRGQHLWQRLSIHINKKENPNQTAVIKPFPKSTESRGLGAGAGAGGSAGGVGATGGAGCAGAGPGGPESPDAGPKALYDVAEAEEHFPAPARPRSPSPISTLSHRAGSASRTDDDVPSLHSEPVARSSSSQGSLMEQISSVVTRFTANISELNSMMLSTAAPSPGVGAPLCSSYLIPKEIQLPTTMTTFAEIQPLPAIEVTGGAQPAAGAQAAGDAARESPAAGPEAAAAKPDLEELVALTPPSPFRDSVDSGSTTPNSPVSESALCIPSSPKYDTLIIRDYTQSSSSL

Assay [4] has as its target Metabotropic glutamate receptor 5 (Rattus norvegicus, UniProt P31424). Description: Effective concentration against metabotropic glutamate receptor 5 of rat. The method in brief:
as §1

Chain of Metabotropic glutamate receptor 5 (Rattus norvegicus, UniProt P31424) (P31424 whole entry): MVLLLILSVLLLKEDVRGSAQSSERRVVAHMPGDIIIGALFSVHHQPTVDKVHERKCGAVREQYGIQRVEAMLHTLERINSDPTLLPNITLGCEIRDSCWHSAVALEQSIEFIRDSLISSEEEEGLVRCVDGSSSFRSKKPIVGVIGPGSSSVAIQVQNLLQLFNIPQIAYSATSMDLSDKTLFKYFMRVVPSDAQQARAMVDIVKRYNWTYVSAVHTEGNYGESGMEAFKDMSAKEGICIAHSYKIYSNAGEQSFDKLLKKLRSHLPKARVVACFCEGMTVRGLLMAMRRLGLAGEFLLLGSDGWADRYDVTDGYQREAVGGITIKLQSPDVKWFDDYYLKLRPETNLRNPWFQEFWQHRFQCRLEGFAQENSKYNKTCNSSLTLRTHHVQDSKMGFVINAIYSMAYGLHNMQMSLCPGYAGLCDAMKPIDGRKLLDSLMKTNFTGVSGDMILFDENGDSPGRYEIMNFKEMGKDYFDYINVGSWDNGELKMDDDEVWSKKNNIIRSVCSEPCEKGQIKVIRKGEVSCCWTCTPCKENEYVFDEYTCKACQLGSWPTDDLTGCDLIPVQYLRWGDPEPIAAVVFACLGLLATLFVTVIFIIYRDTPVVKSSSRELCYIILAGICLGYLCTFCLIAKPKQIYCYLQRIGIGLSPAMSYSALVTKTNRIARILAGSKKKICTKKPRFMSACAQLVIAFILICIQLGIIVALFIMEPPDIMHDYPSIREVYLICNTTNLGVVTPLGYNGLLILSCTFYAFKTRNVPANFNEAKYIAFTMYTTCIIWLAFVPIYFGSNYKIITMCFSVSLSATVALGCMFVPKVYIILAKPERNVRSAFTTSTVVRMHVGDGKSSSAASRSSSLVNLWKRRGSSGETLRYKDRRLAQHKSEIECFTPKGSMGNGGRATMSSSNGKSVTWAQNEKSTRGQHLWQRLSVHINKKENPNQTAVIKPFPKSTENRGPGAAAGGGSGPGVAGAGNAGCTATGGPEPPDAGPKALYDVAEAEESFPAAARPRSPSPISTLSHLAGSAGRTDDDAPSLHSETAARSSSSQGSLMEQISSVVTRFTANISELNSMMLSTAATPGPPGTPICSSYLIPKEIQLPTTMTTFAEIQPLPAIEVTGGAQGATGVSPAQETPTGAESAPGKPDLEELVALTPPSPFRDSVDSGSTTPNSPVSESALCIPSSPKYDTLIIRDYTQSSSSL
Chain of Metabotropic glutamate receptor 5 (Rattus norvegicus) (P31424 21-1203 limits assumed): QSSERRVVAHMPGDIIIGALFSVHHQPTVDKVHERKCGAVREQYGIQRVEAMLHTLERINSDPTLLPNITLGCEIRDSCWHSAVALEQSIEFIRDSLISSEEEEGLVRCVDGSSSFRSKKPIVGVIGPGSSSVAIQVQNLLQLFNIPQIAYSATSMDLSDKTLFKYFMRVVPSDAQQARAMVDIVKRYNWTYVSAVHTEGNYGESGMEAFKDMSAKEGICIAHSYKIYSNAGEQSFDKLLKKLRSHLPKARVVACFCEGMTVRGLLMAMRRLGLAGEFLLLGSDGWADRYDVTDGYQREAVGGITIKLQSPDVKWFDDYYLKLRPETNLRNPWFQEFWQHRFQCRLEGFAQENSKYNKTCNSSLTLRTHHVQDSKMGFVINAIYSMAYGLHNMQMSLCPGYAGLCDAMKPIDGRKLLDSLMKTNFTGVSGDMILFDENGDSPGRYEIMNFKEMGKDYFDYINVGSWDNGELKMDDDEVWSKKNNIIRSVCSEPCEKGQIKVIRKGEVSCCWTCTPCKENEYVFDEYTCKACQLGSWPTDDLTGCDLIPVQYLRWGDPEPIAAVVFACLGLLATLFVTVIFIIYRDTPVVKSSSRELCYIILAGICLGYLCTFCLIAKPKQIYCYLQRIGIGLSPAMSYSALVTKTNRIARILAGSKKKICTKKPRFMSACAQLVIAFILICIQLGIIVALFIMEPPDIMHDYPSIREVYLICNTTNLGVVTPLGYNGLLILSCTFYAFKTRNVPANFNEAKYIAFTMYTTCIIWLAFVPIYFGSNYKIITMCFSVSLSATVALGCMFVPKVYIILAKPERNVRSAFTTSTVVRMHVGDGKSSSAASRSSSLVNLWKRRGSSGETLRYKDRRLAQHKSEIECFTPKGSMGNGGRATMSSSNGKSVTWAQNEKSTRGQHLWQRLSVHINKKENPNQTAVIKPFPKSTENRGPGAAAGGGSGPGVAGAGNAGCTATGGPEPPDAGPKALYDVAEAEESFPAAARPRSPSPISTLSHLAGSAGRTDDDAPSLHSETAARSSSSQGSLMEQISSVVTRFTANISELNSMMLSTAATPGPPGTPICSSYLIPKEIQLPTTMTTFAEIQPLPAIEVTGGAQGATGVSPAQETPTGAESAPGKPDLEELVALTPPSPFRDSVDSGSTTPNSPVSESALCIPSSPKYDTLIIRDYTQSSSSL

Turning to `O=C(Nc1cc(-c2ccccc2)nn1-c1ccccc1)c1ccccc1O`, the EC50 in assay [1] and in assay [4] was above 10000 nM each time. Also, the Potentiation in assay [2] and in assay [3] was 0.9 each time.

Consider `O=C(Nc1cc(-c2ccccc2)nn1-c1ccccc1)c1cnccn1`, for which the EC50 in assay [1] was 200 nM; in assay [4] it was 400 nM. For the same compound, the values for the Potentiation in assay [2] and in assay [3] were 4.8 and 4.3, respectively.

Take `Cc1ccc(C(=O)Nc2cc(-c3ccccc3)nn2-c2ccccc2)cc1`: the results for the EC50 in assay [1] and in assay [4] were 30 nM and 40 nM, respectively. Further, the Potentiation in assay [2] was determined as 10.9; in assay [3], 9.

In the case of `O=C(Nc1ccc(Cl)cc1CN1C(=O)c2ccccc2C1=O)c1ccccc1O`, the Potentiation in assay [3] amounted to 7.

Take `O=C(Nc1cc(-c2ccccc2)nn1-c1ccccc1)c1ccsc1`: the figures for the EC50 in assay [1] and in assay [4] were 1800 nM and 2900 nM, respectively. Besides, the Potentiation came to 3.7 in assay [2] and 2.5 in assay [3].

In the case of `O=C(Nc1cc(-c2ccccc2)nn1-c1ccccc1)c1ccccn1`, the EC50 stood at 290 nM in assay [1] and 585 nM in assay [4]. The Potentiation in assay [2] worked out at 8; in assay [3], 3.6.

In the case of `O=C(Nc1cc(-c2ccccc2)nn1-c1ccccc1)c1ccccc1`, the 50% effective concentration (EC50) in assay [1] worked out at 40 nM; in assay [4] it was 300 nM. For the same compound, the Potentiation in assay [2] and in assay [3] was 5 throughout.

With `Cc1cccc(C(=O)Nc2cc(-c3ccccc3)nn2-c2ccccc2)c1`, the EC50 is 90 nM in assay [1] and 100 nM in assay [4]. For the same compound, the values for the Potentiation in assay [2] and in assay [3] were 9.4 and 9, respectively.

In the case of `O=C(Nc1cc(-c2ccccc2)nn1-c1ccccc1)c1ccccc1F`, the EC50 in assay [1] was determined as 75 nM; in assay [4] it was 100 nM. The Potentiation in assay [2] was determined as 6.3; in assay [3] it was 6.4.

For `N#Cc1cccc(C(=O)Nc2cc(-c3ccccc3)nn2-c2ccccc2)c1`, the Potentiation stood at 4.3 in assay [2] and 4 in assay [3].

Regarding `O=C(Nc1cc(-c2ccccc2)nn1-c1ccccc1)c1ccc(C(F)(F)F)cc1`, the EC50 was found to be 19 nM in assay [1] and 20 nM in assay [4]. In addition, the Potentiation was determined as 6.8 in assay [2] and 5.2 in assay [3].

With `O=C(Nc1cc(-c2ccccc2)nn1-c1ccccc1)c1ccc(F)c(F)c1`, the half-maximal effective concentration (EC50) stood at 10 nM in assay [1] and 20 nM in assay [4]. For the same compound, the Potentiation in assay [2] stood at 6.4; in assay [3] it was 2.6.

Turning to `O=C(Nc1cc(-c2ccccc2)nn1-c1ccccc1)c1ccc(F)cc1`, the EC50 came to 30 nM in assay [1] and 50 nM in assay [4]. The Potentiation was 8 in assay [2] and 2.9 in assay [3].

For the compound `O=C(Nc1ccc(Cl)cc1CN1C(=O)c2ccccc2C1=O)c1ccccn1`, the concentration for a half-maximal effect (EC50) in assay [1] was found to be 245 nM. The Potentiation in assay [3] came out at 7.

`O=C(Nc1cc(-c2ccccc2)nn1-c1ccccc1)c1ccccc1Cl` came in with an EC50 in assay [1] of 2500 nM. Moreover, in assay [3], the Potentiation is 3.7.

In assay [1], `Fc1cccc(/C=N/N=C/c2cccc(F)c2)c1` returned an EC50 of 2.36 nM. Further, in assay [3], the Potentiation is 3.

The compound `O=C(Nc1ccc(Br)cc1CN1C(=O)c2ccccc2C1=O)c1ccccn1` displayed an EC50 in assay [1] of 740 nM. Further, in assay [3], the Potentiation was found to be 6.

`Cc1ccccc1C(=O)Nc1cc(-c2ccccc2)nn1-c1ccccc1` had an EC50 in assay [1] above 10000 nM. Besides, the Potentiation in assay [3] stood at 0.9.

With `O=C(Nc1cc(-c2ccccc2)nn1-c1ccccc1)c1cccc(F)c1`, the concentration giving a half-maximal response (EC50) is 20 nM in assay [1] and 65 nM in assay [4]. Besides, the results for the Potentiation in assay [2] and in assay [3] were 7.7 and 2.6, respectively.

Regarding `O=C(Nc1cc(-c2ccccc2)nn1-c1ccccc1)c1cccc(Cl)c1`, the EC50 in assay [1] turned out to be 40 nM; in assay [4], 200 nM. For the same compound, the results for the Potentiation in assay [2] and in assay [3] were 3.3 and 5.4, respectively.

As to `O=C(Nc1cc(-c2ccccc2)nn1-c1ccccc1)c1cccs1`, the concentration for a half-maximal effect (EC50) in assay [1] came out at 200 nM; in assay [4] it was 400 nM. Moreover, the Potentiation worked out at 5.3 in assay [2] and 2.9 in assay [3].

Regarding `O=C(Nc1cc(-c2ccccc2)nn1-c1ccccc1)c1ccc(Cl)cc1`, the EC50 in assay [1] came to 20 nM; in assay [4], 100 nM. Also, the Potentiation in assay [2] is 4.9; in assay [3], 5.
